These results are taken from ChEMBL document CHEMBL1133503 (J Med Chem, 2000).

As a reminder, the IC50 is the concentration that inhibits the measured activity by half. As usually defined, the IC90 is the point of the concentration-response curve where the effect stands at 90%.

Structures are written as SMILES.

A short description of assay [1]: Concentration of drug required to reduce V-79 cell survival to 50% of controls in a SRB assay. Format: functional, cell-based. The settings on record: Cricetulus griseus, V79. In short, it runs like this:
(§1)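 V-79 cells (about 7 × 10³ per 100 μL) preincubated 24 h, then exposed to drug for 3 h under oxic conditions. Washed 5× with HBSS and grown 48 h more. Fixed with TCA and stained with SRB. Bound dye dissolved in 10 mM Tris, spotted on TLC and read by video densitometry. IC50 is the mean of triplicates in one experiment. Ratio is IC50 of sulfide over sulfoxide or sulfone.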
In general terms: The SRB assay estimates cell density from bound dye.

The nature of assay [2]: Relative cytotoxicity is expressed as the ratio of the IC50 values of the corresponding sulfide to sulfoxide or to sulfone. Format: functional, Cricetulus griseus. In short, it runs like this: as §1
Assay [3] in a line: Hypoxia-selective cytotoxicity required to reduce cell survival to 10% of controls using V-79 cells in the clonogenic assay, with N2. Type of assay: functional. The settings on record: Cricetulus griseus, V79. In a few lines: (§2)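 V-79 cells (500 000 per bottle) grown 20 h in MEM with 10% FBS. Hypoxic set gassed 2 h at 37 °C with humidified 95% N2/5% CO2. Drug in ethanol/water or DMF injected through septa. Exposure 3 h under air or hypoxia. Cells trypsinised, counted by trypan blue, 500 plated in triplicate for 6–8 days. Colonies stained with crystal violet, survival relative to solvent control.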

Assay [4] is described as follows: Hypoxic selectivity expressed as the ratio of IC50 values in air and nitrogen. Type of assay: functional.
The nature of assay [5]: Hypoxia-selective cytotoxicity required to reduce cell survival to 10% of controls using V-79 cells in the clonogenic assay, with air. Format: functional. The settings on record: Cricetulus griseus, V79. In a few lines:
as §2

The species named for assay [6] is Rattus norvegicus. The assay is described as follows: Bioreduction experiment was conducted by incubation of the sulfoxides with rat liver S-9 fractions in anaerobic conditions (N2 2-hydroxypyrimidine). Type of assay: functional. In a few lines:
(§3)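 Rat liver S-9 fraction incubated with sulfoxide at 37 °C for 30 min with shaking. Aerobic vials were left open to air. Anaerobic vials were purged with N2 for 10 min before the compound was injected. Cofactor was NADPH, benzaldehyde, 2-hydroxypyrimidine or acetaldehyde, or none. Controls were boiled S-9 and S-9 without cofactors. For menadione, S-9 was preincubated aerobically with 1 equiv for 30 min, then benzaldehyde was added. Sulfide or sulfone was measured by HPLC or TLC densitometry.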

For assay [7], the species on record is Rattus norvegicus. In words: Bioreduction experiment was conducted by incubation of the sulfoxides with rat liver S-9 fractions in anaerobic conditions (N2, without cofactors). Type of assay: functional. Also noted: concentration or dose not given beside the values. In a few lines: as §3
The nature of assay [8]: Concentration required to reduce cell survival to 10% of controls using V-79 cells in the clonogenic assay, in anaerobic conditions (hypoxic conditions). Format: functional. The note with it: Cricetulus griseus, V79. In short, it runs like this: as §2
For assay [9], the species on record is Rattus norvegicus. The assay is described as follows: Bioreduction experiment was conducted by incubation of the sulfoxides with rat liver S-9 fractions in anaerobic conditions (N2, benzaldehyde). Also noted: concentration or dose not given beside the values. Type of assay: functional. In short, it runs like this: as §3
For assay [10], the species on record is Rattus norvegicus. The assay is described as follows: Bioreduction experiment was conducted by incubation of the sulfoxides with rat liver S-9 fractions in anaerobic conditions (N2). Type of assay: functional. In a few lines: as §3
The species entered for assay [11] is Rattus norvegicus. In words: Reduction potential (SCE) determined by differential pulse polarography of the sulfoxides […]. Format: functional.
Assay [12] can be described thus: Concentration required to reduce cell survival to 10% of controls using V-79 cells in the clonogenic assay, in aerobic conditions. The note with it: Cricetulus griseus, V79. Format: functional. In a few lines:
as §2

The species entered for assay [13] is Rattus norvegicus. In words: Bioreduction experiment was conducted by incubation of the sulfoxides with rat liver S-9 fractions in aerobic conditions(air ). Type of assay: functional. In short, it runs like this:
as §3

Assay [14] is filed under the species Rattus norvegicus. In words: Bioreduction experiment was conducted by incubation of the sulfoxides with rat liver S-9 fractions in anaerobic conditions(N2, without cofactors). Type of assay: functional. In short, it runs like this: as §3
For assay [15], the species on record is Rattus norvegicus. In words: Bioreduction experiment was conducted by incubation of the sulfoxides with rat liver S-9 fractions in anaerobic conditions(N2, menadione). Format: functional. In a few lines: as §3
For assay [16], the species on record is Rattus norvegicus. In words: Bioreduction experiment was conducted by incubation of the sulfoxides with rat liver S-9 fractions in aerobic conditions(air, NADPH). Format: functional. In a few lines: as §3
For assay [17], the species on record is Rattus norvegicus. The assay is described as follows: Bioreduction experiment was conducted by incubation of the sulfoxides with rat liver S-9 fractions in aerobic conditions(air, benzaldehyde). Format: functional. In a few lines:
as §3

The species named for assay [18] is Rattus norvegicus. In words: Bioreduction experiment was conducted by incubation of the sulfoxides with rat liver S-9 fractions in aerobic conditions(air without cofactors). Type of assay: functional. In a few lines: as §3
The species named for assay [19] is Rattus norvegicus. The assay is described as follows: Bioreduction experiment was conducted by incubation of the sulfoxides with rat liver S-9 fractions in anaerobic conditions N2). Format: functional. In short, it runs like this:
as §3

The species entered for assay [20] is Rattus norvegicus. In words: Bioreduction experiment was conducted by incubation of the sulfoxides with rat liver S-9 fractions in aerobic conditions (N2, NADPH). Type of assay: functional. In short, it runs like this: as §3
The species entered for assay [21] is Rattus norvegicus. The assay is described as follows: Bioreduction experiment was conducted by incubation of the sulfoxides with rat liver S-9 fractions in aerobic conditions (N2, 2-hydroxypyrimidine). Type of assay: functional. In a few lines:
as §3

The species named for assay [22] is Rattus norvegicus. In words: Bioreduction experiment was conducted by incubation of the sulfoxides with rat liver S-9 fractions in aerobic conditions (N2, acetaldehyde). Type of assay: functional. In short, it runs like this:
as §3

Assay [23] is filed under the species Rattus norvegicus. The assay is described as follows: Bioreduction experiment was conducted by incubation of the sulfoxides with rat liver S-9 fractions in aerobic conditions (air, benzaldehyde). Format: functional. In a few lines: as §3
For assay [24], the species on record is Rattus norvegicus. The assay is described as follows: Bioreduction experiment was conducted by incubation of the sulfoxides with rat liver S-9 fractions in aerobic conditions (air, without cofactors). Format: functional. In short, it runs like this: as §3
The species entered for assay [25] is Rattus norvegicus. In words: Bioreduction experiment was conducted by incubation of the sulfoxides with rat liver S-9 fractions in aerobic conditions (air, NADPH). Format: functional. In a few lines: as §3
The species named for assay [26] is Rattus norvegicus. In words: Bioreduction experiment was conducted by incubation of the sulfoxides with rat liver S-9 fractions in aerobic conditions (air, control). Format: functional. In short, it runs like this: as §3
The species entered for assay [27] is Rattus norvegicus. In words: Bioreduction experiment was conducted by incubation of the sulfoxides with rat liver S-9 fractions in aerobic conditions (N2, menadione). Format: functional. In a few lines:
as §3

`O=[N+]([O-])c1ccc(Sc2ccc(N(CCCl)CCCl)cc2)cc1` returned an IC50 in assay [1] of 2.25 µM. Moreover, the Cytotoxicity in [2] amounted to 1.

For `O=[N+]([O-])c1ccc([S+]([O-])c2ccc(N(CCCl)CCCl)cc2)cc1` (centres undefined), the IC90 was 182 µM in assay [3] and 3680 µM in [5]. Moreover, the Selectivity in assay [4] was 20. In assay [1], this molecule displayed an IC50 of 21.9 µM. Moreover, the Cytotoxicity in assay [2] was found to be 0.1.

As to `[O-][s+]1c2ccc(N(CCCl)CCCl)cc2c2cc(N(CCCl)CCCl)ccc21`, the Bioreduction is listed as 0.33% in the assay listed under Rattus norvegicus [6], 0.6% in the assay filed under Rattus norvegicus [7], 0.6% in the assay listed under Rattus norvegicus [9] and 0% in the assay filed under Rattus norvegicus [10]. In addition, in [4], the Selectivity came out at 3. Besides, the figures for the IC90 in assay [8] and in [12] were 1520 µM and 4670 µM, respectively. Besides, the E in the assay filed under Rattus norvegicus [11] is 1.96 -V.

Regarding `[O-][S+](c1ccc(N(CCCl)CCCl)cc1)c1ccc(N(CCCl)CCCl)cc1`, the Bioreduction in the assay filed under Rattus norvegicus [13], in the assay filed under Rattus norvegicus [14], in the assay listed under Rattus norvegicus [15], in the assay listed under Rattus norvegicus [16], in the assay filed under Rattus norvegicus [17] and in the assay listed under Rattus norvegicus [18] was 0% each time. Moreover, the Bioreduction in the assay listed under Rattus norvegicus [10] is on record as 0%. In addition, in [4], the Selectivity was 17. Besides, the IC90 amounted to 184 µM in assay [8] and 3090 µM in assay [12]. The E in the assay listed under Rattus norvegicus [11] is given as 2.63 -V.

As to `[O-][s+]1c2ccccc2c2ccccc21`, the Bioreduction in the assay filed under Rattus norvegicus [7] stood at 0%; in the assay listed under Rattus norvegicus [19] it was 0%; in the assay listed under Rattus norvegicus [9], 4.4%. Also, the E in the assay filed under Rattus norvegicus [11] is reported as 1.82 -V.

With `[O-][S+](c1ccccc1)c1ccccc1` [(PHENYLSULFINYL)BENZENE], the Bioreduction is 0% in the assay filed under Rattus norvegicus [20]; 17.4% in the assay filed under Rattus norvegicus [21]; 6% in the assay listed under Rattus norvegicus [22]; 0% in the assay listed under Rattus norvegicus [7]; 0% in the assay listed under Rattus norvegicus [23]; 0% in the assay filed under Rattus norvegicus [24]. Besides, the Bioreduction in the assay filed under Rattus norvegicus [25] is 11.6 nmol/mg; in the assay listed under Rattus norvegicus [26] it was 0%; in the assay listed under Rattus norvegicus [19], 0%; in the assay listed under Rattus norvegicus [9], 18%; in the assay filed under Rattus norvegicus [27], 0%. Besides, the E in the assay filed under Rattus norvegicus [11] is on record as 2.3 -V.

With `C[S+]([O-])c1ccccc1` (centres undefined) [METHYLPHENYLSULFOXIDE], the results for the Bioreduction in the assay listed under Rattus norvegicus [7], in the assay listed under Rattus norvegicus [19] and in the assay listed under Rattus norvegicus [9] were 0%, 0% and 10.2%, respectively. In the assay filed under Rattus norvegicus [11], the E is reported as 2.4 -V.

Take `[O-][S+](c1ccccc1)c1ccc(N(CCCl)CCCl)cc1` (centres undefined): the Selectivity in assay [4] worked out at 11. In addition, the IC90 in assay [8] came out at 189 µM; in assay [12], 2010 µM.
